Screening data deposited in PubChem by The Scripps Research Institute Molecular Screening Center.
Compounds with a hit are over-represented: about 1.8% of the library has one in this group of screens.
NPY1 pot ag = NPY-Y1 receptor potentiators or agonists, primary screen, cell-based; NPY-Y1 expressing cells, potentiator/agonist activation; hit rate 0.37% among 220,000; activation, % at 3.6 µM; AID 1304, 2008; in the data active means activation above about 33%, passing the limit was not always enough;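 further: cells stimulated with NPY at EC10 then isoproterenol at EC100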
Target sequence (P25929 whole entry, looked up): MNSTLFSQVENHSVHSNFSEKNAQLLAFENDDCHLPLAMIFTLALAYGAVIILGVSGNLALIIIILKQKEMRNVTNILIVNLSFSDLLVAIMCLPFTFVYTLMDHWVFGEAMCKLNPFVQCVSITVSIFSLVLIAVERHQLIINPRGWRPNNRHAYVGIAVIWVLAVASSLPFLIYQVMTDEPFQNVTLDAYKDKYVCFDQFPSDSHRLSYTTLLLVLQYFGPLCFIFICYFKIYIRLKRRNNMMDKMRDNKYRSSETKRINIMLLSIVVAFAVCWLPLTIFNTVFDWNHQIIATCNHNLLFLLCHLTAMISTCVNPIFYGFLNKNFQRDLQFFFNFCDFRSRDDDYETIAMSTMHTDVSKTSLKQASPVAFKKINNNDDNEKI
NPY Y2 blocker = NPY-Y2 receptor antagonists, primary screen, cell-based | hit rate 0.99% among 140,000 | Neuropeptide Y receptor type 2 (Homo sapiens), P49146 | inhibition, % at 2.7 µM | NPY-Y2 expressing cells, antagonist mode; in the data active means inhibition above about 17%
NPY-Y2 PAM-ag = NPY-Y2 potentiators or agonists, primary screen, cell-based; cells expressing NPY-Y2, potentiator/agonist read-out; activation, % at 3.6 µM; hit rate 0.45% among 220,000; AID 1359, 2008; in the data active means activation above about 27%;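 further: cells stimulated with NPY near EC25 plus isoproterenol at EC100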
NPY-Y1 antag = NPY-Y1 receptor antagonists, primary screen, cell-based. hit rate 1% among 200,000. inhibition, % at 3.6 µM. Neuropeptide Y receptor type 1 (Homo sapiens), P25929. HEK293-CNG Y1 cells, membrane potential fluorescence; NPY at EC95, then isoproterenol;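 active means inhibition above the campaign mean inhibition of all tested compounds plus 3 SD, cut at about 20% in these data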
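Material: Y1- and CNG-channel-expressing HEK293 cells / Probe or stimulus: NPY 25 nM then isoproterenol 1 µM plus Ro 20-1724 25 µM / Doses: 3.6 µM single dose, DMSO 0.4% / Schedule: compound incubation 1 h at room temperature, readout 45 min post-stimulation / Signal: membrane potential fluorescence / Benchmarks: isoproterenol-only wells as full block versus NPY-plus-isoproterenol wells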
Numbers stand for hits.

Screening O=C(C1=C[C@@H](c2coc3ccccc3c2=O)C[C@@H](OCCCCO)O1)N1CCN(Cc2ccccc2)CC1 returned NPY1 pot ag inactive, NPY-Y2 PAM-ag inactive and NPY-Y1 antag inactive.
Screening CC1CCCN(c2nc3ccccc3nc2C(C#N)S(=O)(=O)c2cccs2)C1 (stereo unspecified) returned NPY1 pot ag inactive, NPY Y2 blocker inactive, NPY-Y2 PAM-ag inactive and NPY-Y1 antag inactive.
`COc1cc(C(=O)OCC(=O)NCc2ccco2)cc(OC)c1OC` gave NPY1 pot ag inactive, NPY Y2 blocker inactive, NPY-Y2 PAM-ag inactive and NPY-Y1 antag inactive.
COC(=O)c1cc(NS(=O)(=O)c2ccc(F)cc2)ccc1N1CCOCC1 was read as NPY1 pot ag inactive and NPY-Y2 PAM-ag inactive.
`CC(C)(C)n1nnnc1C(c1ccc(Cl)cc1)N(Cc1cccnc1)Cc1ccco1` (stereo unspecified) gave NPY1 pot ag inactive, NPY Y2 blocker 28, NPY-Y2 PAM-ag inactive and NPY-Y1 antag 25.
`S=C1SCN(Cc2ccco2)CN1Cc1ccco1` gave NPY1 pot ag inactive and NPY-Y2 PAM-ag inactive.
For O=C(Cc1n[nH]c(=O)c2ccccc12)Nc1cccc(S(=O)(=O)N2CCCC2)c1 the results were NPY1 pot ag inactive and NPY-Y2 PAM-ag inactive.
Screening O=C(CSc1nc2ccccc2s1)Nc1ccc(Cl)c(S(=O)(=O)N2CCOCC2)c1 returned NPY1 pot ag inactive, NPY Y2 blocker inactive, NPY-Y2 PAM-ag inactive and NPY-Y1 antag inactive.
For Cc1ccc([N+](=O)[O-])c(OCC(O)CNC(C)(C)C)c1 (stereo unspecified) the results were NPY1 pot ag 113 and NPY-Y2 PAM-ag 105.
Cc1c(Nc2nc(-c3ccccc3)cs2)c(=O)n(-c2ccccc2)n1C was read as NPY1 pot ag 59, NPY Y2 blocker inactive, NPY-Y2 PAM-ag 78 and NPY-Y1 antag inactive.
For CC(NC(=O)c1cc(Br)ccc1Br)c1ccccc1 (stereo unspecified) the results were NPY1 pot ag inactive, NPY-Y2 PAM-ag inactive and NPY-Y1 antag inactive.
`COc1ccc([N+](=O)[O-])cc1N(CC(O)CN(C)C)S(=O)(=O)c1ccc(C)cc1` (stereo unspecified) gave NPY1 pot ag inactive, NPY-Y2 PAM-ag inactive and NPY-Y1 antag inactive.
CN(C)C(=O)C1C2NC(=S)N(c3cccc(Cl)c3)C1(C)Oc1ccc(Cl)cc12 (stereo unspecified) was read as NPY1 pot ag 51, NPY-Y2 PAM-ag 29 and NPY-Y1 antag inactive.
O=C(C1CCN(Cc2ccc(F)cc2)CC1)N(CCc1ccccc1)Cc1ccccc1 was read as NPY1 pot ag inactive, NPY Y2 blocker 24, NPY-Y2 PAM-ag inactive and NPY-Y1 antag 21.
COc1ccccc1NS(=O)(=O)c1cc(NC(=O)Nc2ccccc2)ccc1N1CCCCC1 was read as NPY1 pot ag 58, NPY Y2 blocker inactive, NPY-Y2 PAM-ag 46 and NPY-Y1 antag inactive.
`CCNNC(=O)C(O)(c1cccc(C)c1)c1cccc(C)c1` gave NPY1 pot ag inactive, NPY Y2 blocker inactive, NPY-Y2 PAM-ag inactive and NPY-Y1 antag inactive.
For CC(C)Cn1c(SCC(=O)N2CCCCC2)nc2ccccc2c1=O the results were NPY1 pot ag inactive, NPY Y2 blocker 24, NPY-Y2 PAM-ag inactive and NPY-Y1 antag 22.
Screening CS(=O)(=O)N(CC(=O)NCCC1=CCCCC1)C1CCCCC1 returned NPY1 pot ag inactive, NPY Y2 blocker inactive, NPY-Y2 PAM-ag inactive and NPY-Y1 antag inactive.
Screening O=C(NCCCNc1ccc(C(F)(F)F)cc1[N+](=O)[O-])c1ccc(Cl)cc1 returned NPY1 pot ag inactive, NPY Y2 blocker inactive, NPY-Y2 PAM-ag inactive and NPY-Y1 antag inactive.
For Cc1ccc(C2C3C(=O)N(c4ccccc4)C(=O)C3N3CCCN23)cc1 (stereo unspecified) the results were NPY1 pot ag inactive and NPY-Y2 PAM-ag inactive.
`Cc1ccc(NC(=O)c2cc([N+](=O)[O-])ccc2NCc2cccnc2)cc1Cl` gave NPY1 pot ag 39, NPY Y2 blocker inactive, NPY-Y2 PAM-ag inactive and NPY-Y1 antag inactive.
CC(C)(CO)NCC(O)COc1ccc2c(c1)CCC2 (stereo unspecified) was read as NPY1 pot ag 101, NPY Y2 blocker inactive, NPY-Y2 PAM-ag 88 and NPY-Y1 antag inactive.
For Clc1ccc(-c2nc3cnccn3c2Nc2ccc3c(c2)OCO3)cc1 the results were NPY1 pot ag inactive, NPY Y2 blocker inactive, NPY-Y2 PAM-ag inactive and NPY-Y1 antag inactive.
`CC(=O)Nc1ccc(S(=O)(=O)NCC2CCC(C(=O)N3CCN(c4ccccn4)CC3)CC2)cc1` (stereo unspecified) gave NPY1 pot ag inactive, NPY Y2 blocker inactive, NPY-Y2 PAM-ag inactive and NPY-Y1 antag inactive.
`Nc1nc(Nc2ccccc2)nc2ccccc12` gave NPY1 pot ag 73, NPY Y2 blocker inactive, NPY-Y2 PAM-ag 68 and NPY-Y1 antag inactive.
Screening CC1=C/C(=N\OS(=O)(=O)c2ccccc2)C(C(C)C)=CC1=O returned NPY1 pot ag inactive, NPY Y2 blocker inactive, NPY-Y2 PAM-ag 31 and NPY-Y1 antag inactive.
CC1=CC(C)(C)N(C(=O)C(C)N2C(=O)c3ccccc3C2=O)c2c(C)cc(C)cc21 (stereo unspecified) was read as NPY1 pot ag inactive, NPY Y2 blocker 18, NPY-Y2 PAM-ag inactive and NPY-Y1 antag 28.
For CC(=O)Nc1ccc(SCC(=O)c2cc(C)n(Cc3cccs3)c2C)cc1 the results were NPY1 pot ag inactive, NPY Y2 blocker inactive, NPY-Y2 PAM-ag inactive and NPY-Y1 antag inactive.
CCOc1ccc(-n2c(SCc3ccc([N+](=O)[O-])cc3)nnc2-c2ccccc2)cc1 was read as NPY1 pot ag inactive, NPY Y2 blocker 149, NPY-Y2 PAM-ag inactive and NPY-Y1 antag 66.
`O=C(CSc1cccc2cccnc12)N/N=C/c1ccc(O)cc1` gave NPY1 pot ag inactive and NPY-Y2 PAM-ag inactive.
Screening Cc1ccccc1N=C(NOCc1ccc(Cl)cc1Cl)c1nonc1N returned NPY1 pot ag inactive, NPY Y2 blocker 30, NPY-Y2 PAM-ag inactive and NPY-Y1 antag 33.
`COC(=O)c1ccc(CN2CCC(CO)(Cc3ccccc3Cl)CC2)cc1` gave NPY1 pot ag inactive, NPY-Y2 PAM-ag inactive and NPY-Y1 antag inactive.
Screening CC1(C)CC(=O)C2=C(C1)OC(N)=C(C#N)C2c1cn(-c2ccccc2)nc1-c1ccc(F)cc1 (stereo unspecified) returned NPY1 pot ag 68, NPY Y2 blocker inactive, NPY-Y2 PAM-ag 65 and NPY-Y1 antag inactive.
CC(C)(C)NCC(O)COc1ccc(Br)cc1 (stereo unspecified) was read as NPY1 pot ag 108, NPY-Y2 PAM-ag 97 and NPY-Y1 antag inactive.
Screening COc1ccc(NC(=O)N2CCC(NC(=O)c3ccco3)CC2)cc1 returned NPY1 pot ag inactive, NPY Y2 blocker inactive, NPY-Y2 PAM-ag inactive and NPY-Y1 antag inactive.
Screening O=[N+]([O-])c1ccc(N=Nc2c(Cl)cc(O)cc2Cl)cc1 returned NPY1 pot ag 67 and NPY-Y2 PAM-ag 65.
